{
  "source": "paper PMC4177010",
  "about": "(Cancer chemotherapy and pharmacology, 2014)",
  "key": {"[1]": {"tested_on": "Caco2 cells", "assay": "Cell proliferation assay", "assay_type": "cell-based, human", "settings": "100 nM 1,25(OH)2D3, 5 days"}, "[2]": {"tested_on": "Survivin", "assay": "Human apoptosis antibody array, HL-60 cells", "assay_type": "cell-based", "settings": "1,25(OH)2D3 (20 nM), 18 hours", "procedure,_shortened": "(§1)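 Lysates in kit lysis buffer went onto a blocked glass-chip array of 44 apoptosis capture antibodies spotted in duplicate, 18 h at 4 °C. Biotinylated detection antibodies and fluorescent streptavidin were each applied 2 h at room temperature. A fluorescence scan gave spot intensities.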"}, "[3]": {"tested_on": "SKOV3 cells", "assay": "Cell proliferation assay", "assay_type": "cell-based, human", "settings": "100 nM 1,25(OH)2D3, 5 days"}, "[4]": {"tested_on": "HL-60 cells", "assay": "Cell proliferation assay", "assay_type": "cell-based, human", "settings": "HL-60 treated with VDR siRNA; same concentrations as non-transfected cells"}, "[5]": {"tested_on": "caspase 7", "assay": "rt-PCR mRNA levels in HL-60 cells", "assay_type": "cell-based, human", "settings": "20 nM 1,25(OH)2D3, 18 hours"}, "[6]": {"tested_on": "HTRA", "assay": "Human apoptosis antibody array, HL-60 cells", "assay_type": "cell-based", "settings": "1,25(OH)2D3 (20 nM), 18 hours", "procedure,_shortened": "as §1"}, "[7]": {"tested_on": "NCoR", "assay": "ChIP at the CYP24A1 promoter in HL-60 cells, NCoR antibody", "assay_type": "cell-based, human", "settings": "20 nM 1,25(OH)2D3, 18 hours"}, "[8]": {"tested_on": "SRC2", "assay": "ChIP at the CYP24A1 promoter in HL-60 cells, SRC2 antibody", "assay_type": "cell-based, human", "settings": "20 nM 1,25(OH)2D3, 18 hours"}, "[9]": {"tested_on": "CYP3A4", "assay": "rt-PCR mRNA levels in HL-60 cells", "assay_type": "cell-based, human", "settings": "18 hours, 1,25(OH)2D3 (20 nM), PS121912 (3 µM) or a combination thereof"}, "[10]": {"tested_on": "IGF-II", "assay": "Human apoptosis antibody array, HL-60 cells", "assay_type": "cell-based", "settings": "1,25(OH)2D3 (20 nM), 18 hours", "procedure,_shortened": "as §1"}, "[11]": {"tested_on": "caspase 3", "assay": "rt-PCR mRNA levels in HL-60 cells", "assay_type": "cell-based, human", "settings": "20 nM 1,25(OH)2D3, 18 hours"}},
  "data": [
    {"smiles": "C=C1/C(=C\\C=C2/CCC[C@]3(C)[C@@H]([C@H](C)CCCC(C)(C)O)CC[C@@H]23)C[C@@H](O)C[C@@H]1O", "note": "[1,25(OH)2D3, 1,25-dihydroxyvitamin D3]", "values": [
      {"measurement": "antiproliferative effect", "setting": "[1]", "value": "minor antiproliferative effect"},
      {"measurement": "Survivin protein level", "setting": "[2]", "value": "reduced"},
      {"measurement": "antiproliferative effect", "setting": "[3]", "value": "minor antiproliferative effect"},
      {"measurement": "antiproliferation effect in VDR siRNA treated cells", "setting": "[4]", "value": "abolished"},
      {"measurement": "caspase 7 mRNA levels", "setting": "[5]", "value": "no change"},
      {"measurement": "HTRA protein level", "setting": "[6]", "value": "upregulated"},
      {"measurement": "interaction between VDR and NCoR at the CYP24A1 promoter", "setting": "[7]", "value": "reduced"},
      {"measurement": "SRC2 recruitment at the CYP24A1 promoter", "setting": "[8]", "value": "recruitment of coactivator SRC2"},
      {"measurement": "mRNA levels of CYP3A4", "setting": "[9]", "value": "not altered"},
      {"measurement": "IGF-II protein level", "setting": "[10]", "value": "induced"},
      {"measurement": "caspase 3 mRNA levels", "setting": "[11]", "value": "no change"}
    ]}
  ]
}
